Reference: article PMC11974842 (bioRxiv, 2025)

Tests used:
[1] = Melting temperature by Thermofluor; assay type: physicochemical, Homo sapiens; conditions: R65W vs WT HsCia1
[2] = system: HsCia2a; test: Affinity copurification of HsCia1 with HsCia2a; assay type: binding, Homo sapiens; conditions: strep-tagged HsCia1 bait, HsCia2a prey
How it was run: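 Recombinant human Cia1, wild-type or R65A variant, carries the strep tag as bait. Human Cia2a is the prey. Copurified proteins are compared between the two bait forms. Uncropped gels, including input samples and controls, accompany the analysis.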

[3] = system: Cia1; conditions: via C-terminal tryptophan; ref [26]; cited from earlier work
[4] = system: CtCia1-Cia2; test: Affinity copurification of ScMet18 with CtCia1-Cia2; assay type: binding, Chaetomium thermophilum

What does the source list for “Hs R65WCia1: human Cia1 pathogenic variant implicated in a fatal neuromuscular disorder”?
thermostability of HsCia1 [1]: without impacting Cia1’s thermostability; thermostability of HsCia1 ([1]; listed as R65W HsCia1): did not affect the stability of HsCia1 in vitro; interaction with HsCia2a [2]: strongly disrupted

With Viperin: CIA client as the molecule, how does the “binding to Cia1” value [3] read?
The value was “binds Cia1 via Viperin’s C-terminal tryptophan”.

B1: ScMet18: S. cerevisiae Met18 with N-terminal His6-SUMO tag (protein)
chain: MTPDELNSAVVTFMANLNIDDSKANETASTVTDSIVHRSIKLLEVVVALKDYFLSENEVERKKALTCLTTILAKTPKDHLSKNECSVIFQFYQSKLDDQALAKEVLEGFAALAPMKYVSINEIAQLLRLLLDNYQQGQHLASTRLWPFKILRKIFDRFFVNGSSTEQVKRINDLFIETFLHVANGEKDPRNLLLSFALNKSITSSLQNVENFKEDLFDVLFCYFPITFKPPKHDPYKISNQDLKTALRSAITATPLFAEDAYSNLLDKLTASSPVVKNDTLLTLLECVRKFGGSSILENWTLLWNALKFEIMQNSEGNENTLLNPYNKDQQSDDVGQYTNYDACLKIINLMALQLYNFDKVSFEKFFTHVLDELKPNFKYEKDLKQTCQILSAIGSGNVEIFNKVISSTFPLFLINTSEVAKLKLLIMNFSFFVDSYIDLFGRTSKESLGTPVPNNKMAEYKDEIIMILSMALTRSSKAEVTIRTLSVIQFTKMIKMKGFLTPEEVSLIIQYFTEEILTDNNKNIYYACLEGLKTISEIYEDLVFEISLKKLLDLLPDCFEEKIRVNDEENIHIETILKIILDFTTSRHILVKESITFLATKLNRVAKISKSREYCFLLISTIYSLFNNNNQNENVLNEEDALALKNAIEPKLFEIITQESAIVSDNYNLTLLSNVLFFTNLKIPQAAHQEELDRYNELFISEGKIRILDTPNVLAISYAKILSALNKNCQFPQKFTVLFGTVQLLKKHAPRMTETEKLGYLELLLVLSNKFVSEKDVIGLFDWKDLSVINLEVMVWLTKGLIMQNSLESSEIAKKFIDLLSNEEIGSLVSKLFEVFVMDISSLKKFKGISWNNNVKILYKQKFFGDIFQTLVSNYKNTVDMTIKCNYLTALSLVLKHTPSQSVGPFINDLFPLLLQALDMPDPEVRVSALETLKDTTDKHHTLITEHVSTIVPLLLSLSLPHKYNSVSVRLIALQLLEMITTVVPLNYCLSYQDDVLSALIPVLSDKKRIIRKQCVDTRQVYYELGQIPFE
modifications: left off: His6, N-terminal, state not stated | SUMO, N-terminal, state not stated
With B1 as the molecule, how does the “binding to CtCia1-Cia2” value [4] read?
Its value is “can bind to CtCia1-Cia2”.
